Holding throughout (assay type): functional
In experiment [1] the test system is Mycobacterium tuberculosis. Briefly: Antimycobacterial activity against drug-resistant Mycobacterium tuberculosis H37Rv ATCC 2517-infected hollow fiber system based in vitro pharmacokinetic-pharmacodynamic tuberculosis model assessed as rate constant for maximal bacterial kill.
For experiment [2], the system named is Mycobacterium tuberculosis. Briefly: Antimycobacterial activity against drug-resistant Mycobacterium tuberculosis H37Rv ATCC 2517-infected hollow fiber system based in vitro pharmacokinetic-pharmacodynamic tuberculosis model assessed as rate constant for maximal bacterial growth.
Experiment [3] relates to Mycobacterium tuberculosis. Briefly: Antimycobacterial activity against drug-resistant Mycobacterium tuberculosis H37Rv ATCC 2517-infected hollow fiber system based in vitro pharmacokinetic-pharmacodynamic tuberculosis model assessed as sigmoidicity constant for microbial killing.
Experiment [4] deals with Mycobacterium tuberculosis. Briefly: Antimycobacterial activity against drug-resistant Mycobacterium tuberculosis H37Rv ATCC 2517-infected hollow fiber system based in vitro pharmacokinetic-pharmacodynamic tuberculosis model assessed as concentration needed to achieve 50% effect on maximal growth rate.
The subject of experiment [5] is Mycobacterium tuberculosis. Kind of experiment: Antimycobacterial activity against drug-resistant Mycobacterium tuberculosis H37Rv ATCC 2517-infected hollow fiber system based in vitro pharmacokinetic-pharmacodynamic tuberculosis model assessed as sigmoidicity constant for drug effect on microbial growth.
In experiment [6] the test system is Mycobacterium tuberculosis. Kind of experiment: Antimycobacterial activity against drug-resistant Mycobacterium tuberculosis H37Rv ATCC 2517-infected hollow fiber system based in vitro pharmacokinetic-pharmacodynamic tuberculosis model assessed as concentration needed to achieve 50% maximal killing rate. The method, boiled down: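 Hollow-fibre system at 37°C under 5% CO2, preconditioned with drug for 3 days. Log-phase bacilli (10 ml of 10^6 CFU/ml) went into the peripheral compartment. […] Drug levels were checked centrally. Peripheral samples were taken daily for 7 days, washed twice in saline and plated on 7H10 agar for CFU.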

Regarding `CO[C@H]1/C=C/O[C@@]2(C)Oc3c(C)c(O)c4c(O)c(c(/C=N/N5CCN(C)CC5)c(O)c4c3C2=O)NC(=O)/C(C)=C\C=C\[C@H](C)[C@H](O)[C@@H](C)[C@@H](O)[C@@H](C)[C@H](OC(C)=O)[C@@H]1C` [RIFAMPIN], the Kkmax in experiment [1] is recorded as 29.379 ×10⁻³ log10CFU/ml/hr. In experiment [2], the Kgmax was 6.195 ×10⁻³ log10CFU/ml/hr. Besides, the Hk in experiment [3] turned out to be 45.326. In addition, in experiment [4], the C50g was 2.019 mg/L. The Hg in experiment [5] was 4.542. The C50k in experiment [6] came out at 22.405 mg/L.

Values taken from ChEMBL document CHEMBL1137651 (Antimicrob Agents Chemother, 2007).
